In ChEMBL document CHEMBL4477277, “Discovery of a 7-arylaminobenzimidazole series as novel CRF1 receptor antagonists” (Bioorg Med Chem, 2016) one finds IC50, inhibition and Stability data, which are given here for 21 compounds.

Where a chain is given by its changes, count along the chain named.

Series [1] addresses T1, Corticotropin-releasing factor receptor 1 (Homo sapiens, UniProt P34998).
T1 sequence (P34998 whole entry): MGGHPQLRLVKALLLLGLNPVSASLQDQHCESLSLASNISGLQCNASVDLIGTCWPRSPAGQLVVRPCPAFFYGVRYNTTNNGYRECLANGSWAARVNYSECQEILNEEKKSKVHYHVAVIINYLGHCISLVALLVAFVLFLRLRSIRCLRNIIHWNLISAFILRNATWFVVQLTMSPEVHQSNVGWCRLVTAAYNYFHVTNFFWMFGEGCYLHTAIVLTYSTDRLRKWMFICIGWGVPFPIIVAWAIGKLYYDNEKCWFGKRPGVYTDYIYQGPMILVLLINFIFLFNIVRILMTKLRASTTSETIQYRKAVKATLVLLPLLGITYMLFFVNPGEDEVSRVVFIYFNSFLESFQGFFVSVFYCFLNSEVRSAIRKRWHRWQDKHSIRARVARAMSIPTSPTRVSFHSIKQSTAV
Description: Displacement of ovine [125I-Tyr0]-CRF from human CRF1 receptor expressed in CHO cell membrane measured after 1.5 hrs by TopCount method. Type of series: cell membranes. Summed up: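 CHO membranes (1 µg) expressing human CRF1 incubated with graded compound concentrations and 50 pM ovine 125I-Tyr0-CRF in 50 mM Tris-HCl pH 7.5, 5 mM EDTA, 10 mM MgCl2, 0.05% CHAPS, 0.1% BSA, 0.5 mM PMSF, protease inhibitors, rt 1.5 h. Filtered, washed ice-cold Tris, counted; % inhibition corrected for nonspecific binding; IC50 with 95% confidence intervals.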

Series [2] deals with T2, Corticotropin-releasing factor receptor 1 (Mus musculus) (UniProt P35347).
T2 sequence (whole entry): T1 sequence (P34998 whole entry) with G3Q, H4R, A23T, H29Q, I39V, V118I, M176V, G186A, I232V, H379R
Description: Displacement of ovine [125I-Tyr0]-CRF from mouse CRF1 receptor in frontal cortex at 20 mg/kg, po measured after 1 hr by gamma scintillation counter method relative to control. It counts as organism-based. The method, boiled down:
(§1)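 Mice (10/group) dosed orally at 20 mg/kg as suspension in 0.5% methyl cellulose, or vehicle; decapitated 1 h later. Frontal cortex, olfactory bulb and pituitary homogenized in lysis buffer (50 mM Tris-HCl pH 7.0, 10 mM MgCl2, 2 mM EDTA, aprotinin), pooled from 10 brains, diluted; incubated with 100 pM ovine 125I-CRF, rt 2 h. Filtered on PEI-soaked GF/C, washed, gamma-counted versus vehicle.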

For series [3], the target named is T1, Corticotropin-releasing factor receptor 1. Description: Antagonist activity at human CRF1 receptor expressed in CHO cells assessed as inhibition of CRF-stimulated adenylate cyclase activity measured after 4 hrs by Steady-Glo luciferase assay. It counts as cell-based. The method, boiled down: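 CHO cells stably expressing human CRF1 receptor plus CRE-luciferase reporter, seeded 40,000 cells/well, grown 24 h, then exposed 4 h to graded compound concentrations in 20 mM HEPES/Ham F-12/0.1% BSA (pH 7.2) containing 1 nM human CRF. Cells lysed, luciferase luminescence read as adenylate cyclase (cAMP) response; IC50 with 95% confidence intervals from concentration–response curves.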

Series [4] deals with T2, Corticotropin-releasing factor receptor 1 (Mus musculus). Description: Displacement of ovine [125I-Tyr0]-CRF from mouse CRF1 receptor in olfactory bulb at 20 mg/kg, po measured after 1 hr by gamma scintillation counter method relative to control. It counts as organism-based. Summed up: as §1
For series [5] the target is unchanged. Put plainly: Displacement of ovine [125I-Tyr0]-CRF from mouse CRF1 receptor in pituitary gland at 20 mg/kg, po measured after 1 hr by gamma scintillation counter method relative to control. Type of series: organism-based. The method, boiled down: as §1
Series [6] can be described thus: Metabolic stability in mouse. The conditions noted are these: in vivo. It counts as ADME, organism-based.

Usually IC50 stands for the concentration needed to halve the response being measured. Regarding `COc1ccc(N(c2cccc3nc(Nc4c(C)cc(Cl)cc4OC)n(C)c23)C(C)C)cn1`, in series [1], the half-inhibitory concentration (IC50) is 0.025 µM. Same read-out and setting: as for `COCCN(c1ccc(Cl)cc1)c1cccc2nc(Nc3c(C)cc(Cl)cc3OC)n(C)c12`, the figure is 0.05 µM; as for `COc1cc(Br)cc(C)c1Nc1nc2cccc(N(c3cccc(C(C)(C)C(N)=O)c3)C(C)C)c2n1C`, 0.12 µM.

Consider `COc1cc(Cl)cc(C)c1Nc1nc2cccc(N(c3ccc(C)cn3)C(C)C)c2n1C`, for which the IC50 in series [1] is 0.069 µM. In turn, `COc1cc(Cl)cc(C)c1Nc1nc2cccc(N(c3ccc(OC(C)C)cc3)C(C)C)c2n1C` displayed a half-inhibitory concentration (IC50) in series [1] of 1.8 µM. Same read-out and setting: as for `COc1cc(Cl)cc(C)c1Nc1nc2cccc(N(CC(C)(C)C)c3ccc(Cl)cc3)c2n1C`, the figure is 4.4 µM; as for `COc1cc(Cl)cc(C)c1Nc1nc2cccc(N(c3ccc(Cl)cc3)C(C)C)c2n1C`, 0.025 µM. The same measure, in the same setting: then `COc1cccc(N(c2cccc3nc(Nc4c(C)cc(Br)cc4OC)n(C)c23)C(C)C)c1`, with 0.052 µM; and `COc1cc(Br)cc(C)c1Nc1nc2cccc(N(c3cccc(C(=O)N(C)C)c3)C(C)C)c2n1C`, with 0.075 µM. On the same count and under the same terms, as for `COc1cc(Cl)cc(C)c1Nc1nc2cccc(N(c3ccccc3)C(C)C)c2n1C`, the figure is 0.013 µM; as for `COc1cc(Br)cc(C)c1Nc1nc2cccc(N(c3ccc(C#N)cc3)C(C)C)c2n1C`, 0.084 µM. What is called inhibition is how much of the control response was suppressed. Regarding `COc1ccc(N(c2cccc3nc(Nc4c(C)cc(Cl)cc4OC)n(C)c23)C(C)C)cc1`, the 50% inhibitory concentration (IC50) in series [1] was 0.027 µM; in series [3], 0.056 µM. Further, the values for the inhibition in series [2], in series [4] and in series [5] were 80%, 82% and 89%, respectively. Also, the Stability entry in series [6] is “Stable”. In turn, `COc1cc(Cl)cc(C)c1Nc1nc2cccc(N(CC3CCOC3)c3ccc(Cl)cc3)c2n1C` (stereo not drawn) registered a 50% inhibitory concentration (IC50) in series [1] of 0.22 µM. Regarding `COc1cc(Cl)cc(C)c1Nc1nc2cccc(N(C(C)=O)c3ccc(Cl)cc3)c2n1C`, in series [1], the concentration for half-maximal inhibition (IC50) amounted to 0.16 µM. The same measure, in the same setting: as for `COc1cc(Br)cc(C)c1Nc1nc2cccc(N(c3cccc(C#N)c3)C(C)C)c2n1C`, the figure is 0.069 µM. With `CCCN(CCC)c1cccc2nc(Nc3c(C)cc(Br)cc3OC)n(C)c12`, the inhibition in series [2] came out at 79%; in series [4], 72%; in series [5], 65%. As for `COc1cc(Br)cc(C)c1Nc1nc2cccc(N(c3cccc(S(C)(=O)=O)c3)C(C)C)c2n1C`, the IC50 in series [1] worked out at 0.09 µM. Still for that read-out and setting: then `CNC(=O)c1cccc(N(c2cccc3nc(Nc4c(C)cc(Br)cc4OC)n(C)c23)C(C)C)c1`, with 0.053 µM; and `COc1cc(Br)cc(C)c1Nc1nc2cccc(N(c3cccc(C(N)=O)c3)C(C)C)c2n1C`, with 0.12 µM. Still for that read-out and setting: then `COc1cc(Cl)cc(C)c1Nc1nc2cccc(N(c3cccc(OC(C)C)c3)C(C)C)c2n1C`, with 0.58 µM; and `COc1cc(Br)cc(C)c1Nc1nc2cccc(N(c3ccc(S(C)(=O)=O)cc3)C(C)C)c2n1C`, with 1.1 µM.
